Assay [1] relates to Mycobacterium tuberculosis. The experiment in a line: Antimycobacterial activity against Mycobacterium tuberculosis H37Rv assessed as growth inhibition at 6.25 ug/ml measured within 10 days by BACTEC MGIT method. It counts as functional. Particulars: 240 h. A digest of the protocol: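 Primary single-concentration screen at 6.25 in MGIT tubes containing modified Middlebrook 7H9 broth. H37Rv inoculum was 10⁴–10⁷ CFU/mL, […]. Incubated at 37 °C in the BACTEC MGIT instrument until positive, read daily from day 2. Fluorescence was judged under UV beside positive control and uninoculated tubes. Result scored as % inhibition.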

Assay [2] has as its system Mycobacterium tuberculosis. The experiment in a line: Antimycobacterial activity against Mycobacterium tuberculosis H37Rv assessed as growth inhibition […] by Lowenstein-Jensen agar dilution method. It counts as functional. The gist of the method:
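Test compounds dissolved in DMSO and added to liquid Lowenstein-Jensen medium at 25, 12.5, 6.25, 3.12 and 1.56 dilutions. Medium sterilised by inspissation, then tubes held 37 °C for 24 h. H37Rv (harvested into 0.85% saline) streaked at 5 × 10⁴ bacilli/tube and incubated at 37 °C. Growth checked at 12, 22 and 28 days against medium-only controls. MIC taken as no colonies or <20 colonies.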

For assay [3], the system named is Vero. The assay can be described thus: Cytotoxicity against African green monkey Vero cells assessed as cell viability after 72 hrs by MTT assay. It counts as cell-based. Particulars: Chlorocebus sabaeus. (In general: Tetrazolium dyes change colour on reduction, which living cells bring about.)

Values after ≈ are worked out from the molar mass of the structure shown.

A word on the inhibition: it is the percentage by which the read-out fell short of the control. What is called MIC99 is an inhibitory concentration at the 99% level, which refers to growth in some studies and to a panel of isolates in others. One may read the IC50 as the midpoint of a concentration-inhibition curve. On to `COc1ccc(C2SCC(=O)N2c2ccc(-c3nc(Oc4ccc(C#N)cn4)nc(N4CCN(C)CC4)n3)cc2)cc1` (configuration not stated), for which the inhibition at 6.25 µg/mL in assay [1] is 99%. The MIC99 in assay [2] was determined as 6.25 µg/mL (≈ 10.8 µM). Also, the IC50 in assay [3] was more than 62.5 µg/mL.
As for `CN1CCN(c2nc(Oc3ccc(C#N)cc3)nc(-c3ccc(N4C(=O)CSC4c4ccc(Br)cc4)cc3)n2)CC1` (configuration not stated), the MIC99 in assay [2] worked out at 25 µg/mL (≈ 39.8 µM). Further, the IC50 in assay [3] is more than 62.5 µg/mL.
On to `CN1CCN(c2nc(Oc3ccc(C#N)cn3)nc(-c3ccc(N4C(=O)CSC4c4ccc(Br)cc4)cc3)n2)CC1` (configuration not stated), for which the MIC99 in assay [2] stood at 62.5 µg/mL (≈ 99.3 µM).
Take `NC(=O)c1cnccn1` [PYRAZINAMIDE]: the MIC99 in assay [2] is 6.25 µg/mL (≈ 50.8 µM). Besides, the IC50 in assay [3] is more than 62.5 µg/mL.
In the case of `CN1CCN(c2nc(Oc3ccc(C#N)cc3)nc(-c3ccc(N4C(=O)CSC4c4ccc(O)cc4)cc3)n2)CC1` (configuration not stated), the inhibition at 6.25 µg/mL in assay [1] worked out at 99%. In assay [2], the MIC99 turned out to be 12.5 µg/mL (≈ 22.1 µM). Further, the IC50 in assay [3] is more than 62.5 µg/mL.
For `CC[C@@H](CO)NCCN[C@@H](CC)CO` [ETHAMBUTOL], the MIC99 in assay [2] is 3.12 µg/mL (≈ 15.3 µM). For the same compound, the IC50 in assay [3] was more than 62.5 µg/mL.
Consider `NNC(=O)c1ccncc1` [ISONIAZID], for which the MIC99 in assay [2] was found to be 0.2 µg/mL (≈ 1.46 µM). The IC50 in assay [3] is more than 62.5 µg/mL.
Consider `CN1CCN(c2nc(Oc3ccc(C#N)cc3)nc(-c3ccc(N4C(=O)CSC4c4ccc([N+](=O)[O-])cc4)cc3)n2)CC1` (configuration not stated), for which the MIC99 in assay [2] turned out to be 100 µg/mL (≈ 168 µM).
With `CN1CCN(c2nc(Oc3ccc(C#N)cn3)nc(-c3ccc(N4C(=O)CSC4c4ccc(O)cc4)cc3)n2)CC1` (configuration not stated), the inhibition at 6.25 µg/mL in assay [1] came to 99%. For the same compound, the MIC99 in assay [2] came out at 3.12 µg/mL (≈ 5.51 µM). The IC50 in assay [3] is more than 62.5 µg/mL.
Take `CN1CCN(c2nc(Oc3ccc(C#N)cc3)nc(-c3ccc(N4C(=O)CSC4c4ccccc4)cc3)n2)CC1` (configuration not stated): in assay [2], the MIC99 worked out at 200 µg/mL (≈ 364 µM).
Still for that read-out and setting: as for `CN1CCN(c2nc(Oc3ccc(C#N)cc3)nc(-c3ccc(N4C(=O)CSC4c4ccc(F)cc4)cc3)n2)CC1` (configuration not stated), the figure is 100 µg/mL (≈ 176 µM).
On to `COc1ccc(C2SCC(=O)N2c2ccc(-c3nc(Oc4ccc(C#N)cc4)nc(N4CCN(C)CC4)n3)cc2)cc1` (configuration not stated), for which, in assay [2], the MIC99 amounted to 25 µg/mL (≈ 43.1 µM). The IC50 in assay [3] was more than 62.5 µg/mL.
Consider `CO[C@H]1/C=C/O[C@@]2(C)Oc3c(C)c(O)c4c(O)c(c(/C=N/N5CCN(C)CC5)c(O)c4c3C2=O)NC(=O)/C(C)=C\C=C\[C@H](C)[C@H](O)[C@@H](C)[C@@H](O)[C@@H](C)[C@H](OC(C)=O)[C@@H]1C` [RIFAMPIN], for which the MIC99 in assay [2] amounted to 0.25 µg/mL (≈ 0.304 µM). The IC50 in assay [3] was more than 62.5 µg/mL.
For `CN1CCN(c2nc(Oc3ccc(C#N)cn3)nc(-c3ccc(N4C(=O)CSC4c4ccc([N+](=O)[O-])cc4)cc3)n2)CC1` (configuration not stated), the MIC99 in assay [2] was 100 µg/mL (≈ 168 µM).
Consider `CN1CCN(c2nc(Oc3ccc(C#N)cn3)nc(-c3ccc(N4C(=O)CSC4c4ccc(Cl)cc4)cc3)n2)CC1` (configuration not stated), for which the MIC99 in assay [2] was determined as 100 µg/mL (≈ 171 µM).
Consider `CN1CCN(c2nc(Oc3ccc(C#N)cn3)nc(-c3ccc(N4C(=O)CSC4c4ccc(F)cc4)cc3)n2)CC1` (configuration not stated), for which the inhibition at 6.25 µg/mL in assay [1] is 99%. Further, the MIC99 in assay [2] worked out at 6.25 µg/mL (≈ 11 µM). For the same compound, the IC50 in assay [3] is more than 62.5 µg/mL.
As to `CN1CCN(c2nc(Oc3ccc(C#N)cc3)nc(-c3ccc(N4C(=O)CSC4c4ccc(Cl)cc4)cc3)n2)CC1` (configuration not stated), the MIC99 in assay [2] amounted to 62.5 µg/mL (≈ 107 µM).
For the compound `CN1CCN(c2nc(Oc3ccc(C#N)cn3)nc(-c3ccc(N4C(=O)CSC4c4ccccc4)cc3)n2)CC1` (configuration not stated), the MIC99 in assay [2] is 125 µg/mL (≈ 227 µM).

For the origin of these results see ChEMBL document CHEMBL3232709, “Facile synthesis of benzonitrile/nicotinonitrile based s-triazines as new potential antimycobacterial agents” (Eur J Med Chem, 2014).
